Assay outcomes: PubChem, Columbia University Molecular Screening Center
Many of the other results were omitted from the sample, so hits are more common in it than they were.
INS promoter act – TRM-6 insulin promoter activation | activation, % at 2 µM | TRM-6 cells (human fetal islet line), insulin promoter eGFP reporter, imaging; plate-scaled: unstimulated 0, stimulated control 100 | AID 1296 | 0.81% of 130,000 active;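 active means activation at 2 µM above a set limit, confirmed on inspection of the cell images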;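 further: share of cells whose green reporter signal exceeds an intensity cutoff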
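Assay system: TRM-6 insulin promoter–eGFP reporter cells / Input: 1,000 cells per well / Medium: Low-glucose (5.5 mM) medium with tamoxifen / Also added: tamoxifen inducer, 0.75 µM, in seeding medium / Timing: overnight tamoxifen, then two-day compound incubation at 37 °C / Signal: automated fluorescence imaging of paraformaldehyde-fixed, Hoechst-counterstained cells, green channel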
Numbers stand for hits; . = inactive.

SMILES	INS promoter act
CC(=O)N/C(=C\c1ccc(F)cc1)C(=O)N(C)C	.
Cc1c(NC(N)=O)c(=O)n(-c2ccccc2)n1C	248
COC(=O)C1=C(C)C(c2cccs2)NC(=O)N1C (stereo not drawn)	.
COc1ccc(CNn2c(-c3ccccc3F)nc3ccccc3c2=O)cc1OC	.
CC(NC(=O)CSc1nc(=O)cc(N)n1-c1ccccc1)c1ccccc1 (stereo not drawn)	.
Cc1cccc(N2C(=O)NC3(CCCCC3)C2=O)c1	77.8
CCCCCC(=O)N/N=C(\C)c1ccc(Cl)cc1	.
FC(F)(F)c1nc(=S)c2ccccc2[nH]1	.
CCC(/C=N/NC(=O)CCCCC(=O)N/N=C/C(CC)CC)CC	.
CCn1c(=O)c2c(n3cnnc13)-c1ccccc1CC21CCCCC1	.
N#Cc1c2c(c(-c3ccccc3Cl)[nH]c1=S)CCCC2	.
C=CCN1C(=O)/C(=C\c2ccc(OC(=O)c3ccco3)c(OC)c2)SC1=S	.
O=C(O)CCC(=O)NNC(=O)c1ccc(Br)cc1	.
CCCn1cc(NC(=O)c2cc3n(n2)C(C(F)(F)F)CC(c2ccccc2)N3)cn1 (stereo not drawn)	431
O=C(c1ccccc1)C(CCC(CN1CCOCC1)C(=O)c1ccccc1)CN1CCOCC1 (stereo not drawn)	.
O=C(O)CCSc1nnc(SCC(=O)NCC(F)(F)F)s1	.
Cc1ccccc1CN1CCN(S(C)(=O)=O)CC1	444
CCOc1ccc(N(CC(=O)NC2CCCC(C)C2C)S(=O)(=O)c2c(C)noc2C)cc1 (stereo not drawn)	.
O=C(NCCc1ccccn1)C1CC(=O)N(Cc2ccccc2Cl)C1 (stereo not drawn)	131
CCOC(=O)C1CCN(C(=O)/C=C/c2cccs2)CC1	.
CCN(CC)S(=O)(=O)c1ccc(C(=O)OCCN2C(=O)c3cccc4c(N5CCOCC5)ccc(c34)C2=O)cc1	.
CCC(=O)N(Cc1ccco1)c1nc(-c2ccccc2)cs1	136.4
COc1cc(C2C(C#N)=C(N)OC3=C2C(=O)CC(C)(C)C3)ccc1OC(=O)N1CCOCC1 (stereo not drawn)	600.0
CS(=O)(=O)N(CC(=O)NC1CCCCC1)c1cccc(Cl)c1	.
CNC(=S)Nc1cc(C(=O)N2CCCC2)ccc1N1CCCC1	.
SMILES	INS promoter act
CS(=O)(=O)N(CC(=O)Nc1ccccc1C(=O)N1CCOCC1)c1ccccc1	.
CCN1C(=O)c2cccc3c(S(=O)(=O)Nc4ccccc4OC)ccc1c23	.
CCCn1c(SCC(=O)c2c(C)[nH]c(C)c2C(=O)OCC)nc2ccccc21	.
C=CCn1cc(C(=O)OC)c(=O)c2cc(S(=O)(=O)N3CCC(C)CC3)ccc21	.
Cc1csc(Sc2ccc(S(=O)(=O)N3CCCC3)cn2)n1	.
CCCCOc1ccc(C2C3CN(C(=O)OCC)CC=C3C(C#N)=C(N)C2(C#N)C#N)cc1OC (stereo not drawn)	.
COc1ccc2c(c1)C1NC(=S)NC(C)(O2)C1C(=O)Nc1ccccc1C (stereo not drawn)	.
CC(NC(=O)c1ccccc1)C(=O)OCC(=O)N1c2ccccc2Sc2ccccc21 (stereo not drawn)	.
COc1ccc(/C(N)=N/OC(=O)Oc2ccccc2)cc1OC	.
COc1ccc2[nH]c(=O)c(CN(C(C)=O)c3cccc(C)c3)cc2c1	.
COc1cccc(OCCNc2cc(Cl)ccc2[N+](=O)[O-])c1	.
Clc1ccc(-c2nc(N3CCCCC3)nc3ccccc23)cc1	.
Cc1ccccc1Oc1ncnc(N)c1[N+](=O)[O-]	.
C=C(C)CN1CCN(c2ccc(N3C(=O)CCCC3=O)cc2[N+](=O)[O-])CC1	.
N#CCCn1cc(C(=O)Nc2ccccc2Br)c(-c2cccs2)n1	457
CCc1nc2ccccc2c2nc3ccccc3n12	.
CCOC(=O)CCCCC(=O)NC(CO)C(=O)NC (stereo not drawn)	.
CCN1/C(=C/c2ccc3cc(C)ccc3[n+]2C)Sc2ccc3sccc3c21	376.2
Cc1ccc(CNc2ccc3c(c2)OCO3)cc1	440.5
Cc1ccccc1-c1cc(C(=O)Nc2sc(C(=O)OC(C)C)c(C)c2C#N)c2ccccc2n1	.
Cc1ccc(S(=O)(=O)N(C)C)cc1NC(=O)COC(=O)c1ccc2c(c1)OCO2	.
COc1ccc(NC(=O)[C@@H](NC(=O)c2ccccc2)C(C)C)cc1S(=O)(=O)N1CCCCC1	.
CCOC(=O)C1CCCN(C(=O)C2CCN(S(=O)(=O)CC)CC2)C1 (stereo not drawn)	.
CCN(CCCNC(=O)C1CCC(=O)N1Cc1ccccc1Cl)c1cccc(C)c1 (stereo not drawn)	91.7
O=C(CSc1nc2ccccc2c(=O)n1-c1ccccc1Cl)Nc1cccc(S(=O)(=O)N2CCOCC2)c1	.
SMILES	INS promoter act
COc1ccccc1NC(=O)C/C(C)=N/NC(=O)COc1c(Br)cc(Br)cc1OC	.
COc1ccc(C2NC(=O)NC(C)=C2C(C)=O)cc1 (stereo not drawn)	.
CC(=NC1CC1)C1=C(O)c2ccccc2C1=O	.
Cc1cccc(NCC(=O)N/N=C/c2cccc(Br)c2)c1	.
CC(/C=C/c1ccccc1)=N\NC(=O)c1ccc(Br)cc1	388.9
COc1ccc(C2C(C(=O)NCCN3CCOCC3)c3ccccc3C(=O)N2C2CCCCC2)cc1 (stereo not drawn)	.
CCOC(=O)CNc1nnc(SCC(=O)OCC)[nH]c1=O	.
CCn1c(NC)cc(=O)n(C)c1=O	.
O=Cc1cn(CC(=O)N2CCOCC2)c2ccccc12	411
COc1ccc(C(=O)O/N=C(\N)c2ccncc2)cc1OC	.
C=CCNc1nc(NC(C)(C)CO)nc(OC)n1	.
CN(C(=S)Nc1ccccc1F)C1(c2ccccc2Cl)CCCCC1=O (stereo not drawn)	.
CCn1c(SCC(=O)O)nc2ccccc21	.
C[C@@H]1CN(C(=O)c2nc3ccc(Cl)cn3c2CN2CCc3sccc3C2)C[C@H](C)O1	.
O=C(O)c1cc(/C=N\O)ccc1OCc1ccccc1	.
Cc1ccc(C2C(C#N)=C(N)Oc3c2sc2ccccc32)o1 (stereo not drawn)	.
Cc1cc(-c2csc(NC(=O)c3ccc(C#N)cc3)n2)c(C)n1Cc1ccco1	.
O=C(c1ccc2c(=O)n(C3CCCC3)c(=S)[nH]c2c1)N1CCCCCC1	.
Cc1nnsc1NC(=O)OCc1ccc(C(F)(F)F)cc1	.
O=C(CCN1CCN(Cc2ccccc2)CC1)Nc1ccccc1Cl	.
CC(=O)/C(C(=N)N1CCN(c2cccc(Cl)c2)CC1)=C(\C)O	.
CC(C)CCNC(=O)NC(=O)COC(=O)C1=COCCO1	.
O=C(O)CC(SCc1ccc(C(=O)O)o1)C(=O)O (stereo not drawn)	75.7
CCOc1ccc(NC(=O)CCn2cccc2)cc1	.
CCC(C)NC(=O)c1n[nH]c(=O)c2ccccc12 (stereo not drawn)	.
SMILES	INS promoter act
N=c1c2c3c(sc2nc2n1CCC2)CCCC3	.
CCOC(=O)C1CCCN(CCC(=O)Nc2ccc(C)cc2)C1 (stereo not drawn)	527.6
COc1cccc(CN2CCN(CC(=O)Nc3ccccc3Cl)CC2)c1	.
c1coc(Cn2c(SCc3nc4ccccc4[nH]3)nnc2-c2cccs2)c1	123
COc1ccccc1NC(=O)C1CC(=O)N(c2ccc(F)cc2)C1 (stereo not drawn)	.
CCN(CC)C(=O)/C(=C\c1ccc(Br)cc1)NC(=O)c1ccccc1OC	.
CC1CCN(Cc2c(C#N)c3ccccc3n2C)CC1	.
NS(=O)(=O)c1ccc(CCNC(=O)CSc2nc3ccsc3c(=O)n2CCCCC(=O)O)cc1	.
N#CCC(=O)N/N=C/c1cc(-c2ccccc2)n(-c2ccc(Cl)cc2)c1-c1ccccc1	.
CCOC(=O)C(=O)/C(=C\N(C)C)c1onc(-c2c(F)cccc2Cl)c1C(=O)OC	.
Cc1ccc(Nc2nc(Oc3ccc(=O)[nH]n3)nc(N(C)C)n2)cc1	.
